From ChEMBL document CHEMBL1137655, “Isoxyl activation is required for bacteriostatic activity against Mycobacterium tuberculosis” (2007)
In brackets after ≈: the same amount, converted by molar mass.

Tests used:
[1] = tested on: Mycobacterium tuberculosis; assay: microbe, parasite or virus in culture; conditions: H37Rv ATCC 25618
[2] = tested on: Mycobacterium tuberculosis; assay: Ratio of MIC for Mycobacterium tuberculosis H37Rv overexpressing ethR gene to MIC for wild-type Mycobacterium tuberculosis H37Rv expressing VV16 plasmid; type: functional
Method in brief: (§1)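 Ratio of resazurin microtiter MICs in 7H9-ADC broth for H37Rv carrying pVVethR or pVVethA versus empty pVV16; ethA strain run at 32°C, ethR at 37°C.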

[3] = tested on: Mycobacterium tuberculosis; assay: Antimycobacterial activity against Mycobacterium tuberculosis MT1K ISO-R33 mutant overexpressing ethA gene by colorimetric resazurin microtiter assay; type: functional
Method in brief: (§2)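 Resazurin colorimetric microtiter MIC in 7H9-ADC broth with 2% DMSO at 37°C; strains carry empty pVV16 or pVVethA complementation vector; ISO tested up to 40 μg/ml, highest soluble level.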

[4] = tested on: Mycobacterium tuberculosis; assay: Antimycobacterial activity against Mycobacterium tuberculosis H37Rv ATCC 25618 overexpressing ethR gene by colorimetric resazurin microtiter assay; type: functional
Method in brief: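 Resazurin colorimetric microtiter MIC in 7H9-ADC broth at 37°C, for H37Rv carrying ethR on pVV vector; ISO tested up to 40 μg/ml, the solubility limit.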

[5] = tested on: Mycobacterium tuberculosis; assay: Antimycobacterial activity against Mycobacterium tuberculosis MT1K ISO-R22 mutant expressing VV16 plasmid by colorimetric resazurin microtiter assay; type: functional
Method in brief: as §2

[6] = tested on: Mycobacterium tuberculosis; assay: Antimycobacterial activity against Mycobacterium tuberculosis MT1K ISO-R22 mutant overexpressing ethA gene by colorimetric resazurin microtiter assay; type: functional
Method in brief: as §2

[7] = tested on: Mycobacterium tuberculosis; assay: Ratio of MIC for wild-type Mycobacterium tuberculosis H37Rv expressing VV16 plasmid to MIC for Mycobacterium tuberculosis H37Rv overexpressing ethA gene; type: functional
Method in brief: as §1

[8] = tested on: Mycobacterium tuberculosis; assay: Antimycobacterial activity against Mycobacterium tuberculosis MT1K ISO-R33 mutant expressing VV16 plasmid by colorimetric resazurin microtiter assay; type: functional
Method in brief: as §2

SMILES: CC(C)CCOc1ccc(NC(=S)Nc2ccc(OCCC(C)C)cc2)cc1 [TIOCARLIDE]
- MIC [1]: 2.5 µg/mL (≈ 6.24 µM)
- fold change (FC) [2]: 8
- MIC [3]: 5 µg/mL (≈ 12.5 µM)
- MIC [4]: > 40 µg/mL
- MIC [5]: >40 µg/mL
- MIC [6]: 5 µg/mL (≈ 12.5 µM)
- fold change (FC) [7]: 2
- MIC [8]: >40 µg/mL
